Results taken from ChEMBL document CHEMBL2385012, “Caesalpins A-H, bioactive cassane-type diterpenes from the seeds of Caesalpinia minax” (J Nat Prod, 2013).

Assays:
Assay type in all cases: functional, cell-based
HepG2 = test: Cytotoxicity against human HepG2 cells assessed as growth inhibition after 48 hrs by MTT assay; details: HepG2, 48 h
Procedure, shortened: (§1)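 Cells grown in DMEM with 10% FBS and seeded at 6 × 10^4 cells/mL. Five concentrations per compound added from DMSO, each tested in triplicate. Incubated 48 h at 37 °C under 5% CO2. MTT (4 mg/mL) added, then 4 h further incubation. Medium removed, formazan dissolved in DMSO, absorbance read at 570 nm. IC50 reported as mean ± SD of triplicate experiments. Doxorubicin served as positive control.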

MCF7 = test: Cytotoxicity against human MCF7 cells assessed as growth inhibition after 48 hrs by MTT assay; details: MCF7, 48 h; procedure, shortened: as §1
AGS = test: Cytotoxicity against human AGS cells assessed as growth inhibition after 48 hrs by MTT assay; procedure, shortened: as §1
A549 = test: Cytotoxicity against human A549 cells assessed as growth inhibition after 48 hrs by MTT assay; details: A549, 48 h; procedure, shortened: as §1
K562 = test: Cytotoxicity against human K562 cells assessed as growth inhibition

SMILES	IC50 (HepG2) [µM]	IC50 (MCF7) [µM]	IC50 (AGS) [µM]	IC50 (A549) [µM]	IC50 (K562) [µM]
COC(=O)CC1=C(C)C2=C[C@H](OC(C)=O)[C@@]3(O)C(C)(C)CC[C@H](OC(C)=O)[C@]3(C)[C@H]2CC1=O	4.7	2.1	> 50	14.6	–
COC(=O)CC1=C(C)[C@@H]2[C@@H](OC(C)=O)[C@H](OC(C)=O)[C@@]3(O)C(C)(C)CC[C@H](OC(C)=O)[C@]3(C)[C@H]2CC1=O	18.5	7.9	48.3	25.2	–
COC(CC1=C(C)[C@@H]2[C@@H](OC(C)=O)[C@H](OC(C)=O)[C@@]3(O)C(C)(C)CC[C@H](OC(C)=O)[C@]3(C)[C@H]2CC1=O)OC	10.6	15.6	45.8	31.8	–
CC(=O)O[C@H]1CCC(C)(C)C2=CC(=O)c3c(cc4occc4c3C)[C@]21C	> 50	> 50	6.5	24.8	–
CC(=O)O[C@H]1CCC(C)(C)[C@]2(O)[C@@H](OC(C)=O)[C@H](O)c3c(cc4occc4c3C)[C@@]12C	> 50	> 50	> 50	> 50	–
CO[C@@]12C[C@H]3[C@@H](CC[C@@]4(O)C(C)(C)C[C@H](OC(C)=O)[C@H](OC(C)=O)[C@]34C)[C@@H](C)C1=CC(=O)O2	> 50	46.1	> 50	> 50	–
C=C1C2=CC(=O)O[C@]2(OC)C[C@H]2[C@H]1[C@@H](O)C[C@@]1(O)C(C)(C)CC[C@H](OC(C)=O)[C@]21C	34.7	> 50	> 50	> 50	–
C=C1C2=CC(=O)O[C@]2(OC)C[C@H]2[C@H]1[C@@H](O)[C@H](OC(C)=O)[C@@]1(O)C(C)(C)CC[C@H](OC(C)=O)[C@]21C	38.9	> 50	> 50	> 50	–
CO[C@@]12C[C@H]3[C@@H](C[C@H](OC(C)=O)[C@@]4(O)C(C)(C)C[C@H](OC(C)=O)[C@H](OC(C)=O)[C@]34C)[C@](C)(O)C1=CC(=O)O2	47.2	> 50	29.1	> 50	–
CC(=O)OC1CC(C)(C)[C@]2(O)C[C@H](O)[C@H]3[C@@H](C)C4=CC(=O)O[C@]4(O)C[C@@H]3[C@@]2(C)[C@H]1OC(C)=O (stereo partly drawn)	> 50	36.1	> 50	31.9	–
CC(=O)O[C@@H]1[C@@H]2[C@H](C=C3OC(=O)C=C3[C@@]2(C)O)[C@@]2(C)[C@@H](OC(C)=O)CCC(C)(C)[C@]2(O)[C@H]1OC(C)=O	> 50	41.2	> 50	> 50	–
CC(=O)O[C@H]1CC(C)(C)[C@]2(O)CC[C@H]3[C@@H](C)C4=CC(=O)OC4=C[C@@H]3[C@@]2(C)[C@H]1OC(C)=O	> 50	> 50	> 50	> 50	–
COc1cccc2c1C(=O)c1c(O)c3c(c(O)c1C2=O)C[C@@](O)(C(=O)CO)C[C@@H]3O[C@H]1C[C@H](N)[C@H](O)[C@H](C)O1 [DOXORUBICIN]	0.59	0.94	1.2	0.74	–
C#C[C@@]12O[C@]1(C=O)[C@]1(C)CC[C@H]3C(C)(C)CCC[C@]3(C)[C@H]1CC2=O [ESCOBARINE A]	–	–	–	–	2.52
